Assay results published in ChEMBL document CHEMBL1123504, “2,3-Dialkyl(dimethylamino)indoles: interaction with 5HT1, 5HT2, and rat stomach fundal serotonin receptors” (J Med Chem, 1986).

Key:
Rattus norvegicus [1] = species: Rattus norvegicus; experiment: Tested for noncumulative contractile concentration -response curves for serotonin in the rat fundus.; assay type: functional
Outline: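 Isolated rat stomach fundus strips, four per fundus, in 10 mL modified Krebs. Noncumulative serotonin curves, about 2 min contact per concentration, washout every 15-20 min, maximal contraction read. Antagonist or buffer for 1 h, then curve repeated; one antagonist concentration per tissue. KB = [B]/(dose ratio - 1) from ED50 shift, reported as -log KB.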

Rattus norvegicus [2] = species: Rattus norvegicus; experiment: Tested for cumulative contractile concentration -response curves for serotonin in the rat jugular vein.
[3] = target: Serotonin 2 (5-HT2) receptor (Rattus norvegicus, UniProt P30994+P08909+P14842); experiment: Binding affinity towards 5-hydroxytryptamine 2 receptor in rat brain cortical membranes; assay type: cell membranes
Outline: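 5HT2 site, [3H]spiperone binding to cortical membranes of 150-200-g male Wistar rats, preincubated to deplete endogenous 5HT; […] per 1 mL Tris buffer. Nonspecific binding defined with 10^-6 M lysergic acid diethylamide. IC50 taken as 50% inhibition of specific binding, 10 concentrations from 10^-9 to 10^-4 M.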

[4] = target: T1, Serotonin 1 (5-HT1) receptor (Rattus norvegicus, UniProt P28564+P30940+P19327+P28565); experiment: Binding affinity towards 5-hydroxytryptamine 1 receptor in brain cortical membranes of rat; assay type: cell membranes
Outline: (§1)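 Rat 5HT1 site: cortical membranes from 150-200-g male Wistar rats, preincubated in buffer to remove endogenous 5HT; […] per sample in 1 mL Tris buffer. [3H]-5HT at 2.3-2.6 nM; nonspecific binding with 10^-5 M 5HT. IC50 = 50% inhibition of specific binding, from 10 concentrations spanning 10^-9 to 10^-4 M.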

[5] = target: T1, Serotonin 1 (5-HT1) receptor; experiment: Tested for its binding affinity towards 5-hydroxytryptamine 1 receptor in rat; outline: as §1
Rattus norvegicus [6] = species: Rattus norvegicus; experiment: Tested for cumulative contractile concentration -response curves for serotonin in the rat jugular vein

Row | Compound | -Log KB (Rattus norvegicus [1]) | -Log KB (Rattus norvegicus [2]) | IC50 [3] [nM] | IC50 [4] [nM] | IC50 [5] [nM] | -Log KB (Rattus norvegicus [6])
1 | CCc1c(C)n(CC)c2ccc(N(C)C)cc12 | 7.01 | 6.45 | > 1000 | > 1000 |  | 
2 | CCc1c(C)n(C)c2ccc(N(C)C)cc12 | 7.32 | 6.51 | > 1000 | > 1000 |  | 
3 | CCc1c(C)n(C(=O)c2ccc(F)cc2)c2ccc(N(C)C)cc12 | <5 |  | > 1000 |  | > 1000 | 
4 | CCc1c(C)n(C(C)C)c2ccc(N(C)C)cc12 | 7 |  | > 1000 | > 1000 |  | 7.28
5 | CCc1c(C)[nH]c2ccc(N(C)C)cc12 | 7.3 | 4.93 | > 1000 | > 1000 |  | 
6 | CCc1c(C)n(C)c2c(N(C)C)cccc12 | <5.5 |  | > 1000 | > 1000 |  | 
7 | CCc1c(C)[nH]c2ccc(N(C)C)c(Cl)c12 | 6.86 |  | > 1000 | > 1000 |  | 
8 | CCCn1c(C)c(CC)c2cc(N(C)C)ccc21 | 6.57 |  | > 1000 | > 1000 |  | 
9 | CCc1c(C)n(C)c2ccc(NC(=O)Nc3cccc(C(F)(F)F)c3)cc12 | 7.16 | 5.18 | > 1000 | > 1000 |  | 
10 | CCc1c(C)c2cc(N(C)C)ccc2n1C | 6.69 |  | > 1000 | > 1000 |  | 6.48
11 | Cc1c(C)n(C)c2ccc(N(C)C)cc12 | 6.71 |  | > 1000 | > 1000 |  | 
